Here are results for 24 molecules from ChEMBL document CHEMBL1132491, “Benzimidazole derivatives. 2. Synthesis and structure-activity relationships of new azabicyclic benzimidazole-4-carboxylic acid derivatives with affinity for serotoninergic 5-HT(3) receptors” (J Med Chem, 1999).

A word on the pKi: it is the Ki on a negative log10 scale, so that one unit is a factor of ten. Lower therefore signals a high Ki.

The target in assay [1] is T1, Serotonin 3 (5-HT3) receptor (Rattus norvegicus, UniProt P35563+Q9JJ16).
T1 sequence (P35563 whole entry): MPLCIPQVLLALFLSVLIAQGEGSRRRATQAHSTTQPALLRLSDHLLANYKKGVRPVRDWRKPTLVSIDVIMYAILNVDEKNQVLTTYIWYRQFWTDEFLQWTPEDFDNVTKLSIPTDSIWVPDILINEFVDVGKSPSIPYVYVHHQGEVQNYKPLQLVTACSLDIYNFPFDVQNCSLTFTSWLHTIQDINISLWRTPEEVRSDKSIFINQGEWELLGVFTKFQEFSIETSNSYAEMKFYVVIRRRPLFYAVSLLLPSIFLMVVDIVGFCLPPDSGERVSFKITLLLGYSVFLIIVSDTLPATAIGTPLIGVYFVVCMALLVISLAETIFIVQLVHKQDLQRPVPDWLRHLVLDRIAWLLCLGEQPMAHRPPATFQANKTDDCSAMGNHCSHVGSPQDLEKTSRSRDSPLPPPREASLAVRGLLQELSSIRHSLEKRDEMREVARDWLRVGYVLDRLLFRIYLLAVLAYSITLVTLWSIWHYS
T1 sequence (Q9JJ16 whole entry): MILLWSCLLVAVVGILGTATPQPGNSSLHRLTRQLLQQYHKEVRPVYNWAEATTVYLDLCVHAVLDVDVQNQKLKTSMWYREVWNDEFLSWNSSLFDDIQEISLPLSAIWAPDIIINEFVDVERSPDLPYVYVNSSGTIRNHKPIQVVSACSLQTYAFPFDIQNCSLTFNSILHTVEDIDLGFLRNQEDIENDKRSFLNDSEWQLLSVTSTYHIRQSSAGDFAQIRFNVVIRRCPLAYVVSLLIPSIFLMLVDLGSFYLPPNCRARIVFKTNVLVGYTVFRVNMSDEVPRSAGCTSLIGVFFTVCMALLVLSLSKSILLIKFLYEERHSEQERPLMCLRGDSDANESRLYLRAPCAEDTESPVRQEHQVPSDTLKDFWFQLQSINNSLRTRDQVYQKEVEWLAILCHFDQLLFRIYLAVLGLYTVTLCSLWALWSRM
Nature of the assay: In vitro affinity at serotonergic 5-hydroxytryptamine 3 receptor by radioligand binding assay, using [3H]-LY 278584 in rat cerebral cortex membranes. In kind it is cell membranes. The essentials: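 Rat cerebral cortex membranes prepared in 0.32 M sucrose, then washed in 50 mM Tris-HCl pH 7.4 and preincubated at 37 °C for 10 min. About 2 mg/mL protein incubated 30 min at 25 °C with 0.7 nM [3H]LY 278584 and six competitor concentrations. Buffer contained pargyline, ascorbate and CaCl2. Nonspecific binding defined with 10 μM 5-HT. Triplicates, filtration, scintillation counting. Ki from IC50 via Cheng–Prusoff, means of 2–4 assays.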

Assay [2] deals with 5-hydroxytryptamine receptor 4 (Rattus norvegicus, UniProt Q62758). Nature of the assay: In vitro affinity at serotonergic 5-hydroxytryptamine 4 receptor by radioligand binding assay using [3H]GR-113808 in rat striatum membranes. In kind it is cell membranes.
Chain of 5-hydroxytryptamine receptor 4 (Q62758 whole entry): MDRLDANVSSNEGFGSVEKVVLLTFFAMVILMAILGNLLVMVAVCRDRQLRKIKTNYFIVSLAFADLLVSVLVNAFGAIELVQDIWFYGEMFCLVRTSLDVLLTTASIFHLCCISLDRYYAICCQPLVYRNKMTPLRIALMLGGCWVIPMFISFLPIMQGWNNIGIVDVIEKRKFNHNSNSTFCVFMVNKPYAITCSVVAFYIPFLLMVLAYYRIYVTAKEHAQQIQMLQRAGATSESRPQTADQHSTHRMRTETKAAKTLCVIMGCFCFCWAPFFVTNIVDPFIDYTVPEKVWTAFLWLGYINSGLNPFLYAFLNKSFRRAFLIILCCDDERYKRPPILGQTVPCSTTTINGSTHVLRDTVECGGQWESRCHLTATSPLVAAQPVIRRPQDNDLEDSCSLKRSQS
For assay [3], the species on record is Cavia porcellus. The assay can be described thus: Single-point analysis using 5(10e-9) M concentration of the antagonist (pA2= -log([B]/concentration ratio-1); [B] =concentration of the antagonist). To be noted: read-out: pA2 (converted). It counts as functional. The method in brief:
(§1)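 Ileal strip preparation with methysergide 10^-6 M present. Paired noncumulative 5-HT curves are run, with the antagonist at 5×10^-9 M added 30 min before the second curve. The concentration ratio is taken at the 5-HT level giving 50% of the control maximum in the ≥10^-6 M phase. Single-point pA2 = −log([B]/(CR−1)) (Furchgott).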

For assay [4], the target named is Serotonin 3 (5-HT3) receptor (Homo sapiens) (UniProt P46098+A5X5Y0+O95264+Q70Z44+Q8WXA8). Particulars: Cavia porcellus; Ileum.
The target in assay [5] is T1, Serotonin 3 (5-HT3) receptor. Nature of the assay: Compound was evaluated for its in vitro affinity at serotonergic 5-hydroxytryptamine 3 receptor by radioligand binding assay, using [3H]-LY 278584 in rat cerebral cortex membranes. It counts as cell membranes.
Assay [6] is filed under the species Cavia porcellus. Nature of the assay: Single-point analysis using 5(10e-9) M concentration of the antagonist (pA2= -log([B]/concentration ratio-1); [B] =concentration of the antagonist). In kind it is functional. To be noted: read-out: pA2 (converted). The method in brief: as §1

pKi: −log10 of the molar value. Where only a bound is given, the exact number is not on record here.

Consider `O=C(N[C@H]1CN2CCC1CC2)c1cc(Br)cc2nc[nH]c12`, for which the pKi in assay [1] was 8.47; in assay [2], 6.57.

In turn, `CN1C2CCCC1CC(NC(=O)c1nn(C)c3ccccc13)C2` (stereo not given) [GRANISETRON] gave a pKi in assay [2] of under 6.00.

In the case of `CCC1CCN(C)C[C@H]1NC(=O)c1cccc2[nH]cnc12` (stereo not given in full), in assay [3], the Kb is 0.251 nM. The negative-log Ki (pKi) is 8.59 in assay [1] and under 6.00 in assay [2].

Consider `O=C(N[C@@H]1CN2CCC1CC2)c1cc(Cl)c([N+](=O)[O-])c2nc[nH]c12`, for which the Kb in assay [3] is 0.794 nM. Also, the pKi was 8.77 in assay [1] and under 6.00 in assay [2]. In addition, the ED50 in assay [4] was determined as 68000 nM.

On to `O=C(N[C@@H]1CN2CCC1CC2)c1cc(Br)cc2nc[nH]c12`, for which the pKi in assay [1] was 9.55; in assay [2] it was 7.42.

In assay [5], `CN1C2CCCC1CC(OC(=O)c1cccc3nc[nH]c13)C2` (stereo not given) gave a pKi of 6.17.

`CN1C2CCC1CC(OC(=O)c1cccc3[nH]cnc13)C2` (stereo in doubt; 23): the pKi in assay [5] is under 6.00; in assay [2], under 5.00.

Regarding `CN1C2CCC1CC(NC(=O)c1cccc3[nH]cnc13)C2` (stereo not given), the results for the pKi in assay [1] and in assay [2] were 6.93 and under 5.00, respectively.

Take `CN1C2CCCC1CC(NC(=O)c1cccc3[nH]cnc13)C2` (stereo not given): the pKi in assay [1] was 6.64; in assay [2], under 5.00.

As for `O=C(NC1CN2CCC1CC2)c1cc(Cl)c([N+](=O)[O-])c2nc[nH]c12` (stereo not given), the pKi in assay [1] is 8.28; in assay [2] it was under 6.00.

Regarding `O=C(N[C@@H]1CN2CCC1CC2)c1cc(Cl)cc2nc[nH]c12`, the Kb in assay [3] is 0.126 nM. Further, the negative logarithm of the Ki (pKi) in assay [1] was 9.89; in assay [2] it was under 5.00. For the same molecule, the ED50 in assay [4] came out at 17000 nM.

For the molecule `Nc1ccc(C(=O)NC2CN3CCC2CC3)c2[nH]cnc12` (stereo not given), the pKi in assay [1] was 8.62; in assay [2], 6.11.

Take `O=C(NC1CN2CCC1CC2)c1cc(Br)c([N+](=O)[O-])c2nc[nH]c12` (stereo not given): the pKi in assay [1] is 8.06; in assay [2], under 5.00.

Take `Nc1c(Br)cc(C(=O)NC2CN3CCC2CC3)c2[nH]cnc12` (stereo not given): the pKi is 9.38 in assay [1] and 6.64 in assay [2].

For the molecule `Cc1nccn1CC1CCc2c(c3ccccc3n2C)C1=O` (stereo not given) [ONDANSETRON], in assay [6], the Kb was 0.126 nM. The ED50 in assay [4] stood at 43000 nM.

`CN1C2CCC1CC(NC(=O)c1cc(Cl)cc3nc[nH]c13)C2` (stereo not given): the pKi is 7.78 in assay [1] and 6.50 in assay [2].

As for `CN1C2CCCC1CC(NC(=O)c1cc(Cl)cc3nc[nH]c13)C2` (stereo not given), the pKi in assay [1] is 7.08; in assay [2], under 6.00.

`O=C(NC1CN2CCC1CC2)c1cc(Br)cc2nc[nH]c12` (stereo not given): the pKi was 9.54 in assay [1] and 6.77 in assay [2].

On to `CN1C2CCCC1CC(OC(=O)c1cc(Cl)cc3[nH]cnc13)C2` (stereo not given), for which the negative logarithm of the Ki (pKi) in assay [1] is 7.05.

For the molecule `O=C(N[C@H]1CN2CCC1CC2)c1cc(Cl)cc2nc[nH]c12`, the pKi was 9.12 in assay [1] and 6.69 in assay [2].

In the case of `CN1C2CCC1CC(OC(=O)c1cccc3[nH]cnc13)C2` (stereo in doubt; 24), the pKi in assay [5] was under 6.00; in assay [2], under 5.00.

For `Nc1c(Cl)cc(C(=O)NC2CN3CCC2CC3)c2[nH]cnc12` (stereo not given), the pKi in assay [1] is 9.62; in assay [2], 6.73.

Regarding `CN1C2CCC1CC(OC(=O)c1cc(Cl)cc3[nH]cnc13)C2` (stereo not given), the pKi in assay [1] was 7.21; in assay [2] it was 6.45.

As for `CCC1CCN(C)C[C@@H]1NC(=O)c1cccc2nc[nH]c12` (stereo not given in full), the pKi in assay [1] was 7.42; in assay [2], under 5.00.
